ChEMBL document CHEMBL1124920, “cis-diamineplatinum (II) complexes containing phosphono carboxylate ligands as antitumor agents” (J Med Chem, 1990)

Legend:
M5076 [1] = experiment: Optimum dose measured in mg/kg; assay type: functional, organism-based
M5076 [2] = experiment: Antitumor activity of the best % ILS of platinum-phospono carboxylate complex against subcutaneously implanted M5076 reticulum cell sarcoma; assay type: functional
Procedure, shortened: (§1)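 BDF1 mice of either sex (6-10 weeks) were implanted sc on day 0 with ~25 mg M5076 tumor fragments. Dosing was iv on days 5, 9, 13 and 17, with doses given per injection, in groups of eight. Study ended on day 75. Read-outs were % ILS of MST and T-C, the difference in median days for tumors to reach 1 g. Active means ILS ≥25% or T-C >13 days.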

M5076 [3] = experiment: Relative median time for tumors to reach 1 g in drug-treated groups and the control group (T-C in days); assay type: functional; procedure, shortened: as §1
L1210 [4] = experiment: Antitumor activity (ip) against CDF1 mice bearing Leukemia L1210 cells in 6 mice; assay type: functional, organism-based; settings: Mus musculus
Procedure, shortened: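 Female CDF1 mice (16-22 g) inoculated ip with 1 × 10^6 L1210 cells in 0.5 mL […] on day 0. Compound given day 1 in 0.5 mL water, six mice per dose. Vehicle controls and cisplatin 8 mg/kg positive controls included. Run to 3× control MST, survivors scored as dying then. Read-out %ILS of MST; >25% active, maximum 200%.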

L1210 [5] = experiment: Optimal dose of the compound measured in mg/kg against CDF1 mice bearing L1210 leukemia cells.; assay type: functional, organism-based; settings: Mus musculus
Procedure, shortened: (§2)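 Female CDF1 mice (16-22 g) received 1 × 10^6 L1210 cells ip in 0.5 mL […] on day 0. Test compound was given in 0.5 mL water on day 1, with six mice per dose. The study ended at 3× the control mean survival time (MST), and survivors were scored as dying that day. ILS is the % increase in MST over controls; >25% counts as active, and the maximum possible is 200%.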

L1210 [6] = experiment: Antitumor activity (ip) against CDF1 mice bearing Leukemia L1210 cells; assay type: functional, organism-based; settings: Mus musculus; procedure, shortened: as §2
Mus musculus [7] = organism: Mus musculus; experiment: Optimal dose in Sarcoma inoculated CFW mice.; assay type: functional, organism-based
Procedure, shortened: (§3)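 Female CFW mice (18-25 g) were implanted ip with 2 × 10^6 Sarcoma 180 ascites cells on day 0. Compound was given ip in 0.5 mL water on day 1, with six mice per dose. The run lasted twice the control MST, and survivors were counted as dying then. Activity is % ILS of MST; >50% counts as active, and the maximum is 100%.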

Mus musculus [8] = experiment: Antitumor activity against CFW mice bearing Sarcoma 180 ascites (S180a) following i.p. administration.; assay type: functional, organism-based; procedure, shortened: as §3
Mus musculus [9] = experiment: Number of surviving CFW mice bearing Sarcoma 180 ascites (S180a) (6 mice treated i.p.); assay type: functional, organism-based
Procedure, shortened: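 Female CFW mice (18-25 g) implanted ip with 2 × 10^6 S180 ascites cells on day 0. Compound given ip in 0.5 mL water on day 1, adjusted to pH 7, six mice per dose. Vehicle and cisplatin control groups included. Run to twice control MST, survivors counted as dying that day. Read-out %ILS of MST; >50% active, maximum 100%.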

**Q.** How did the DOSE (M5076 [1]) turn out when CISPLATIN was run?
**A.** 5

**Q.** What about the ILS (M5076 [2]) of the same sequence?
**A.** 28%

**Q.** What about the T-C (M5076 [3]) of the same sequence?
**A.** 25

**Q.** And the Survivors (L1210 [4])?
**A.** 0

**Q.** What about the DOSE (L1210 [5]) of the same sequence?
**A.** 8 mg/kg

**Q.** And the ILS (L1210 [6])?
**A.** 87%

**Q.** What about the DOSE (Mus musculus [7]) of the same sequence?
**A.** 8 mg/kg

**Q.** And the ILS (Mus musculus [8])?
**A.** 81%

**Q.** And the Survivors (Mus musculus [9])?
**A.** 3

**Q.** For CARBOPLATIN, which Survivors (L1210 [4]) is on record?
**A.** 0

**Q.** What about the DOSE (L1210 [5]) of the same sequence?
**A.** 80 mg/kg

**Q.** And the ILS (L1210 [6])?
**A.** 90%

**Q.** And the DOSE (Mus musculus [7])?
**A.** 120 mg/kg

**Q.** And the ILS (Mus musculus [8])?
**A.** 95%

**Q.** And the Survivors (Mus musculus [9])?
**A.** 4
